Active and inactive are the calls of the source. No cut-off for these calls is given here.
Tests used:
[1] = Stability in 20 mM HEPES buffer assessed as beta-lactone hydrolysis rate at pH 7.3 at 37 degC
[2] = Inhibition of caspase-like activity of rabbit 20S proteasome; set-up: species or system Oryctolagus cuniculus
In short: (§1)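 Purified rabbit muscle 20S proteasome at 1.4 nM final. T-L used the same buffer without SDS and Boc-LRR-AMC. Serial dilutions were preincubated 5 min at 37 °C. AMC fluorescence ex 390/em 460 nm.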

[3] = Inhibition of chymotrypsin-like activity of rabbit 20S proteasome; set-up: species or system Oryctolagus cuniculus
In short: as §1

[4] = Inhibition of trypsin-like activity of rabbit 20S proteasome; set-up: species or system Oryctolagus cuniculus
In short: as §1

[5] = organism: Oryctolagus cuniculus; assay: Inhibition of caspase-like activity of rabbit 20S proteasome assessed as enzyme activity recovery 12 hrs after dialysis
In short: (§2)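 Rabbit 20S proteasome (1.4 nM final) was incubated 1 h at ambient temperature with compound or DMSO (0.1% final) in 20 mM HEPES pH 7.3, 0.5 mM EDTA, 0.05% Triton X-100, 0.035% SDS (SDS omitted for T-L). Mixtures were dialysed (MWCO 12-14000) against assay buffer at ambient temperature. Samples taken at 0, 1, 2, 5, 24 h (some also 12 h) for site activity, normalised to DMSO controls.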

[6] = Inhibition of chymotrypsin-like activity of yeast 20S proteasome; set-up: species or system Saccharomyces cerevisiae
In short: (§3)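 Purified yeast 20S proteasome in 75 mM Tris-HCl pH 7.8 with 0.02% SDS. Serial compound dilutions were preincubated 5 min at 37 °C, then substrate was added: Suc-LLVY-AMC at 20 µM final (CT-L), Z-LLE-AMC (C-L), or Bz-VGR-AMC with SDS omitted (T-L). Cleaved AMC read at ex 390/em 460 nm.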

[7] = organism: Oryctolagus cuniculus; assay: Inhibition of chymotrypsin-like activity of rabbit 20S proteasome assessed as enzyme activity recovery 12 hrs after dialysis
In short: as §2

[8] = Inhibition of trypsin-like activity of yeast 20S proteasome; set-up: species or system Saccharomyces cerevisiae
In short: as §3

[9] = Inhibition of caspase-like activity of yeast 20S proteasome; set-up: species or system Saccharomyces cerevisiae
In short: as §3

[10] = organism: Oryctolagus cuniculus; assay: Inhibition of trypsin-like activity of rabbit 20S proteasome assessed as enzyme activity recovery 12 hrs after dialysis
In short: as §2

[11] = organism: Oryctolagus cuniculus; assay: Inhibition of chymotrypsin-like activity of rabbit 20S proteasome assessed as enzyme activity recovery 24 hrs after dialysis
In short: as §2

[12] = Inhibition of trypsin-like activity of human 20S proteasome
[13] = Inhibition of chymotrypsin-like activity of human 20S proteasome
[14] = Inhibition of chymotrypsin-like activity of human 20S proteasome assessed as release of free AMC substrate by fluorimetry based kinetic assay
[15] = Inhibition of caspase-like activity of human 20S proteasome
[16] = Inhibition of trypsin-like activity of human 20S proteasome assessed as release of free AMC substrate by fluorimetry based kinetic assay
[17] = organism: Oryctolagus cuniculus; assay: Inhibition of trypsin-like activity of rabbit 20S proteasome assessed as enzyme activity recovery 24 hrs after dialysis
In short: as §2

[18] = Inhibition of caspase-like activity of human 20S proteasome assessed as release of free AMC substrate by fluorimetry based kinetic assay
[19] = organism: Oryctolagus cuniculus; assay: Inhibition of caspase-like activity of rabbit 20S proteasome assessed as enzyme activity recovery 24 hrs after dialysis
In short: as §2

[20] = organism: Homo sapiens; assay: Inhibition of caspase-like activity of human 20S proteasome assessed as enzyme activity recovery 12 hrs after dialysis
[21] = organism: Homo sapiens; assay: Inhibition of trypsin-like activity of human 20S proteasome assessed as inactivation rate by fluorimetry based kinetic assay
[22] = organism: Homo sapiens; assay: Inhibition of caspase-like activity of human 20S proteasome assessed as inactivation rate by fluorimetry based kinetic assay
[23] = organism: Homo sapiens; assay: Inhibition of trypsin-like activity of human 20S proteasome assessed as enzyme activity recovery 12 hrs after dialysis
[24] = organism: Homo sapiens; assay: Inhibition of chymotrypsin-like activity of human 20S proteasome assessed as inactivation rate by fluorimetry based kinetic assay
[25] = organism: Homo sapiens; assay: Inhibition of chymotrypsin-like activity of human 20S proteasome assessed as enzyme activity recovery 12 hrs after dialysis

Row | SMILES | half-life [1] | IC50 [2] | IC50 [3] | IC50 [4] | Activity [7] | Activity [11] | also measured
1 | CN(C)c1cccc2c(S(=O)(=O)OCC[C@H]3C(=O)N[C@@]4([C@@H](O)[C@@H]5C=CCCC5)C(=O)O[C@@]34C)cccc12 | 2.98 h | 90 nM | 3 nM | 12 nM | – | – | –
2 | CC[C@H]1C(=O)N[C@@]2([C@@H](O)[C@@H]3C=CCCC3)C(=O)O[C@@]12C [SALINOSPORAMIDE B] | 3.17 h | – | – | 610 nM | inactive | – | Activity [5]: inactive; IC50 [6]: 16 nM; IC50 [8]: 1040 nM; IC50 [9]: > 20000 nM; Activity [10]: inactive
3 | C[C@@]12OC(=O)[C@@]1([C@@H](O)[C@@H]1C=CCCC1)NC(=O)[C@@H]2CCO [hydroxysalinosporamide A] | 1.42 h | 1200 nM | 14 nM | 1200 nM | inactive | – | –
4 | C[C@@]12OC(=O)[C@]1([C@@H](O)[C@@H]1C=CCCC1)NC(=O)[C@@H]2CCI [IODOSALINOSPORAMIDE] | 1.53 h | 410 nM | 2.8 nM | 13 nM | – | – | –
5 | C[C@@]12OC(=O)[C@]1([C@@H](O)[C@@H]1C=CCCC1)NC(=O)[C@@H]2CCBr [BROMOSALINOSPORAMIDE] | 1.33 h | 290 nM | 2.6 nM | 14 nM | – | – | –
6 | C[C@@]12OC(=O)[C@]1([C@@H](O)[C@@H]1C=CCCC1)NC(=O)[C@@H]2CCF [FLUOROSALINOSPORAMIDE] | 1.32 h | – | 9.2 nM | – | – | Active | –
7 | C[C@@]12OC(=O)[C@]1([C@@H](O)[C@@H]1C=CCCC1)NC(=O)[C@@H]2CCOS(C)(=O)=O | 0.983 h | 870 nM | 4.3 nM | 65 nM | – | Active | –
8 | CCC[C@H]1C(=O)N[C@@]2([C@@H](O)[C@@H]3C=CCCC3)C(=O)O[C@@]12C | 2.85 h | 1200 nM | 24 nM | 1100 nM | inactive | – | –
9 | Cc1ccc(S(=O)(=O)OCC[C@H]2C(=O)N[C@@]3([C@@H](O)[C@@H]4C=CCCC4)C(=O)O[C@@]23C)cc1 | 1.25 h | 127 nM | 2.5 nM | 9.9 nM | – | Active | –
10 | C[C@@]12OC(=O)[C@]1([C@@H](O)[C@@H]1C=CCCC1)NC(=O)[C@@H]2CCCl [MARIZOMIB] | 1.28 h | – | – | – | – | Active | IC50 [12]: 28 nM; IC50 [13]: 3.5 nM; IC50 [6]: 2 nM; Ki [14]: 23 nM; IC50 [15]: 430 nM; Ki [16]: 97 nM; Activity [17]: Active; Ki [18]: > 1000 nM; Activity [19]: Active; Activity [20]: Active; Activity [21]: 0.003 s⁻¹; IC50 [8]: 59 nM; Activity [22]: > 0.02 s⁻¹; IC50 [9]: 2600 nM; Activity [23]: Active; Activity [24]: 0.01 s⁻¹; Activity [25]: Active
11 | C[C@H]1C(=O)N[C@@]2([C@@H](O)[C@@H]3C=CCCC3)C(=O)O[C@@]12C | 1.58 h | 460 nM | 7.5 nM | 370 nM | inactive | – | –
